# KCNQ1 pot: potentiates or activates the human KCNQ1 potassium channel | P51787 | CHO-K1 KCNQ1, thallium flux FluxOR fluorescence; active compounds read high | B-score at 10 µM | actives 0.35% (n = 310,000);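 active means fluorescence ratio B-score, a plate-corrected score, at least three library SD, with initial intensity B-score within 5 SD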
#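 Doses: Single concentration per compound, DMSO matched to controls | Test system: KCNQ1-transfected CHO-K1 cells | Timing: 90 min dye loading and 20 min compound exposure, both at room temperature | Measured by: Kinetic FluxOR thallium fluorescence, 10-s 1-Hz baseline, 110-s post-stimulus read | Medium: Assay buffer with matched DMSO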
# hERG rescue: compounds protecting human hERG from proarrhythmic drug block. Q12809. CHO-hERG, FluxOR thallium flux, dofetilide IC70 present. activation (rescue from dofetilide block), less the hit threshold, % at 10 µM. actives 0.51% (n = 310,000). AID 1511;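 active means activation above the mean of controls blocked by dofetilide plus 5 SD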;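 further: thallium influx through hERG after potassium depolarization seen as dye fluorescence rise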
# KCNK3 inh: human KCNK3 channel inhibition, primary screen | O14649 | CHO-KCNK3 thallium flux, FluxOR fluorescence; active compounds read low | B-score at 10 µM | actives 0.84% (n = 340,000) | AID 602410;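 active means B-score under library mean minus 4 SD, starting fluorescence ratio at most library mean plus 5 SD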;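 further: more negative B-score means stronger inhibition of thallium flux through KCNK3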
# KCNK9 inh: human KCNK9 channel inhibition; actives 1.2% (n = 310,000); B-score at 10 µM; HEK293 KCNK9, FluxOR thallium flux fluorescence; active compounds read low;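 active means ratio B-score over 3 SD below the library mean, with starting fluorescence within 5 SD of its mean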;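 further: negative B-score means less thallium flux so channel inhibition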
# Target sequence (Q9NPC2 whole entry, looked up): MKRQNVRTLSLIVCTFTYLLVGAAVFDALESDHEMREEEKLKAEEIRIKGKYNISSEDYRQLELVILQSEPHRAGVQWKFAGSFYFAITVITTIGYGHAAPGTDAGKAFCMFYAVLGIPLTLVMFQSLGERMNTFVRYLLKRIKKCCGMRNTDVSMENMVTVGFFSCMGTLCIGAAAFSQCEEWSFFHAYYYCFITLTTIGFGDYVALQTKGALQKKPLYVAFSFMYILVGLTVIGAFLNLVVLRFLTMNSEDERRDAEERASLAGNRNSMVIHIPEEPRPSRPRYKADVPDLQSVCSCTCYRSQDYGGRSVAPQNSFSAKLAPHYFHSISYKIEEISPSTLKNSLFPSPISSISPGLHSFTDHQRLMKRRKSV
# KCNQ1 block: human KCNQ1 channel inhibition | P51787 | CHO-K1 KCNQ1, FluxOR thallium flux fluorescence; active compounds read high | B-score at 10 µM | actives 1.3% (n = 310,000);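 active means compounds whose thallium flux B-score, printed positive for inhibition, exceeds three library SD while starting fluorescence stays within three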;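 further: channel opened by potassium depolarization with thallium stimulus after 20 min compound exposure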
# Active calls of the source: *; i = inactive; . = no result shown. A selection: hits, their analogues and other compounds. The true share with any hit is near 3.1%.
SMILES,KCNQ1 pot,hERG rescue,KCNK3 inh,KCNK9 inh,KCNQ1 block
O=C(O)CCCCn1c(SCC(=O)Nc2ccccc2C(F)(F)F)nc2ccsc2c1=O,i,-4,i,i,i
Cc1ccc(S(=O)(=O)N2CCOCC2)cc1NC(=O)COc1cccc(Oc2ccccc2)c1,i,-12,i,i,6*
CC(C)NC(=O)N(C)C[C@@H]1Oc2c(NC(=O)Nc3ccccc3)cccc2C(=O)N([C@H](C)CO)C[C@H]1C,.,.,i,.,.
CCC1=NN(C(=O)Cc2ccc([N+](=O)[O-])cc2)C(O)(C(F)(F)F)C1 (stereo unspecified),i,-7,i,i,i
O=C1c2ccccc2C(Nc2ccc(S(=O)(=O)N3CCCCCC3)cc2)N1Cc1ccco1 (stereo unspecified),i,-15,-8.7*,i,i
COc1ccc(CCN=C(NS(=O)(=O)c2ccccc2)c2ccccc2)cc1OC,i,12*,i,i,i
O=C(CSc1ncn[nH]1)Nc1c(F)cc(F)cc1Br,i,-8,i,i,i
COc1ccc(Cn2c(=S)[nH]c3ccccc32)cc1,i,7.2*,i,i,i
Cc1ccc(-n2[nH]c(C)c(/C=N/Nc3ccc([N+](=O)[O-])cc3[N+](=O)[O-])c2=O)cc1,i,-9,i,i,7*
O=C(O/N=C\c1ccc(N2CCCCC2)c([N+](=O)[O-])c1)c1ccc(Cl)cc1Cl,i,-8,i,i,i
Cc1c(NC(=O)Nc2ccc(Cl)c(Cl)c2)sc(=S)n1C,i,-11,i,i,8*
O=c1[nH]c2ccccc2cc1CN(CC1CCCO1)S(=O)(=O)c1ccccc1 (stereo unspecified),i,-4,i,i,i
CC(C)(C)OC(=O)NCCCCCNC(=O)c1[nH]cnc1C(=O)N[C@@H](Cc1ccccc1)C(=O)OCc1ccccc1,i,-11,i,i,9*
O=C(O)c1ccc(S(=O)(=O)Nc2ccc3c(c2)OCCO3)cc1,i,-18,i,i,i
O=C(COC(=O)c1ccccc1C(=O)c1ccc(Cl)c([N+](=O)[O-])c1)NC1CC1,i,-25,i,i,i
Cc1ccc(C(=O)CC(=O)c2ccc(C)cc2O)cc1,i,11*,i,i,i
CCN(CC)S(=O)(=O)c1ccc(N2CCOCC2)c(NC(=O)c2cccc3ccccc23)c1,i,-14,i,i,i
CCc1ccc(NC(=S)N(CCCN2CCOCC2)Cc2ccco2)cc1,i,-9,i,i,i
COc1ccc2nc(N=Nc3c(O)ccc4ccccc34)sc2c1,15*,17*,.,i,i
Cc1cccc(-n2c(N)c(-c3nc4ccccc4n3C)c3nc4ccccc4nc32)c1,i,-14,-8.8*,i,i
CCc1cc2c(=O)n(Cc3ccco3)c(SCC(=O)NC3CCS(=O)(=O)C3)nc2s1 (stereo unspecified),i,-5,i,i,i
C=CCn1c(=NC(=O)CN2C(=O)CCC2=O)sc2cccc(OC)c21,i,-7,i,i,i
S=c1nc(C2CC2)[nH]c2ccccc12,29*,20*,i,i,i
CN(N=Nc1ccc([N+](=O)[O-])cc1)c1ccccc1,i,-11,i,i,i
CCCNCC1C(Oc2ccc(Cl)cc2Cl)C(=O)N1c1cccc(C)c1C (stereo unspecified),i,-19,i,-6.7*,i
SMILES,KCNQ1 pot,hERG rescue,KCNK3 inh,KCNK9 inh,KCNQ1 block
COc1ccc(N2CCN(C(=O)COC(=O)c3cc(S(=O)(=O)N(C)C)ccc3N3CCCC3)CC2)cc1,i,-6,i,i,i
COc1ccc(NC(=O)CCNC(=O)Cn2ccc3ccccc3c2=O)cc1OC,i,-4,i,i,i
Cc1ccccc1CN(C)CC(=O)Nc1ccccc1Oc1ccccc1,i,-14,i,-7.5*,i
c1ccc2c(c1)nc(N1CCOCC1)c1c3ccccc3[nH]c21,i,-6,i,i,i
O=C(NCCCN1CCOCC1)c1cc2c([nH]c3ccccc32)c(-c2cccc(Br)c2)n1,i,-30,i,i,8*
CN(C)C(=O)c1cnc(-c2ccccc2)nc1-c1ccccc1,i,-3,i,i,i
C=CCN(c1ccccc1OC)S(=O)(=O)c1cccc(C(=O)OCC(=O)c2c(N)n(C)c(=O)n(C)c2=O)c1,.,.,i,.,.
O=C1C(Cl)=C(NCCN2CCCCC2)C(=O)c2ccccc21,i,-21,i,i,6*

# Screening results as filed in PubChem.
